Set-up in all cases: scale not given: the % may be the effect or the level left
The nature of assay [1]: Inhibition of trypsin at 2.4 uM relative to control. A digest of the protocol: (§1)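 Enzyme assays run per supplier catalogue protocols, substrates as printed: […], elastase N-succinyl-Ala-Ala-Ala-pNA. Test sample given in MeOH; control received 10 µL MeOH in its place. Activity relative to solvent-treated control, mean of five data points with standard error of the mean.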

Assay [2] can be described thus: Inhibition of trypsin at 12.2 uM relative to control. The gist of the method: as §1
Assay [3] can be described thus: Inhibition of trypsin at 97.6 uM relative to control. The gist of the method: as §1
The nature of assay [4]: Inhibition of elastase at 2.4 uM relative to control. A digest of the protocol:
as §1

Assay [5] is described as follows: Inhibition of elastase at 12.2 uM relative to control. The gist of the method:
as §1

Assay [6] is described as follows: Inhibition of elastase at 97.6 uM relative to control. The gist of the method: as §1
A short description of assay [7]: Inhibition of chymotrypsin at 2.4 uM relative to control. The gist of the method: as §1
Assay [8] in a line: Inhibition of chymotrypsin at 12.2 uM relative to control. The gist of the method:
as §1

The nature of assay [9]: Inhibition of chymotrypsin at 97.6 uM relative to control. A digest of the protocol:
as §1

Regarding `COC(=O)c1oc2cc(O)c(O)cc2c1-c1c(C(=O)OC)oc2cc(O)c(O)cc12`, the Activity in assay [1] was 3.1%; in assay [2] it was 5.6%; in assay [3], 5.9%; in assay [4], 22%; in assay [5], 27.6%; in [6] it was 29%. The Activity in assay [7] came out at 3.7%; in assay [8], 6.6%; in assay [9], 4%.
